High-throughput results: PubChem, several laboratories
Sampled rows, rich in hits. Any-hit rate of the full collection: about 3.4%.
APOBEC3A inh: inhibitors of human APOBEC3A DNA deaminase | actives 0.41% (n = 330,000) | inhibition, % at 20 µM | P31941 | recombinant A3A, FAM/TAMRA ssDNA deamination fluorescence;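 active means at least 40% inhibition at 20 µM here, with at most 30% in a related deaminase screen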;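 further: plate controls were A3A with DMSO for no effect and wells lacking A3A enzyme for full effect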
Target sequence (P31941 whole entry, looked up): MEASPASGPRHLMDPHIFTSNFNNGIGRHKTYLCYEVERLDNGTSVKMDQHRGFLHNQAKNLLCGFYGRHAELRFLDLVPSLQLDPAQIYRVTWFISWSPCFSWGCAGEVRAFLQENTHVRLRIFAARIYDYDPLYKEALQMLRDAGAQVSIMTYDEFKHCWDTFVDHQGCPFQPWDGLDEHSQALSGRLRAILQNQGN
UCH37 inh: human UCH37 deubiquitinating enzyme inhibition; purified proteasome/UCH37, Ub-AMC cleavage fluorescence; inhibition, % (test concentration not listed); actives 0.33% (n = 330,000);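 active means mean inhibition over replicate wells above about 20%, limit read from the data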;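 further: 0% = compound-free wells with enzyme and 100% = wells lacking proteasome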
Target sequence (Q9Y5K5 whole entry, looked up): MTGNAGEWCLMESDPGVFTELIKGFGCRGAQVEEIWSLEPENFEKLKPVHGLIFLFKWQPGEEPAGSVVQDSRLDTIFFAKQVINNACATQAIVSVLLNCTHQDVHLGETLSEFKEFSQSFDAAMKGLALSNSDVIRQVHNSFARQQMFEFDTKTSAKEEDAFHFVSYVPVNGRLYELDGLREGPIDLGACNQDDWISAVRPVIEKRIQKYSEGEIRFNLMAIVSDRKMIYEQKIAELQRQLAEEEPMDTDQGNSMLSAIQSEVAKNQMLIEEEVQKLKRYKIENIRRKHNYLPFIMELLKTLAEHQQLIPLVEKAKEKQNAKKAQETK
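Test system – human UCH37 enzyme supplied as purified proteasome complex · Incubation – 30 min preincubation with enzyme, 25 min cleavage at room temperature · Detection – AMC fluorescence from Ub-AMC cleavage, excitation 355 nm, emission 460 nm · Benchmarks – no-proteasome wells (full inhibition) and compound-free wells (no inhibition)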
Arr AP2 block: human beta-arrestin and AP2 interaction inhibition; inhibition, % at 10 µM; actives 0.31% (n = 340,000); FITC-arrestin peptide / GST-AP2 beads, flow cytometry; AP2 beta2 appendage carries R879A mutation;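 active means inhibition above a set limit, near 3 SD of compounds lacking own fluorescence, cut at about 54% in these data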;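 further: plate controls were DMSO wells for no effect and 5 µM unlabelled arrestin peptide for full effect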
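Assay system: GST-AP2 R879A bound to glutathione beads, E. coli-expressed; Medium: PBS with 0.05% Tween 20 and 0.1% BSA; Also added: fluorescein-tagged arrestin peptide at 50 nM final; Timing: 12 min plus 1 h, RT; Measured by: flow cytometry, FL1 (488/535 nm); Evaluation: percent drop in bead-associated FITC signal.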
PolyA inhibitor: inhibitors of polyadenylation in S. cerevisiae; S. cerevisiae SKY197-pL101 polyadenylation reporter, beta-gal luminescence; efflux-impaired pdr1/pdr3 knockout yeast; score 100 = 6 SD above DMSO; AID 1875; actives 0.02% (n = 300,000); activity score, % at 12 µM;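 active means lowest replicate activity score at least 50, where 100 means six control SD above control mean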;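 further: yeast exposed to compound for 9 h at 30 °C; higher score means more reporter readthrough which indicates perturbed polyadenylation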
AHR activator: activates the human aryl hydrocarbon receptor | P35869 | AHR-responsive luciferase reporter cells, luminescence | activation, % at 5 µM | actives 2.5% (n = 320,000) | AID 2796; in the data active means activation above about 47%;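 further: 0% = vehicle wells and 100% = reference agonist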
A3G deaminase: blocks human APOBEC3G single-stranded DNA deamination | Q9HC16 | recombinant A3G, ssDNA deamination FAM/TAMRA fluorescence | inhibition, % at 20 µM | actives 0.28% (n = 330,000) | AID 493012;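 active means inhibition of at least 40% at 20 µM, with no more than 30% in the related APOBEC3A deaminase screen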;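 further: plate controls were DMSO wells with A3G for no effect and wells lacking A3G enzyme for full effect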
AHR act confirm: confirmation of human aryl hydrocarbon receptor activators; shares compounds with AHR activator; human cells, AHR-responsive luciferase reporter, luminescence; activation, % at 9 µM; actives 87% (n = 2,300); AID 2845; in the data active means activation above about 49%;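 further: HepG2 hepatoma cells carrying a DRE-driven firefly luciferase reporter; 0% = vehicle wells and 100% = reference agonist wells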
PXR counter: PXR activation, counter-screen for AHR activators; shares compounds with AHR activator; cell-based PXR reporter, luciferase luminescence; activation, % at 11.6 µM; actives 88% (n = 2,300); AID 434939; in the data active means activation above about 11%;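 further: human hepatoma DPX-2 cells expressing full-length human PXR; 0% = DMSO and 100% = reference agonist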
An asterisk follows results filed as active; nt = no result shown.

SMILES	APOBEC3A inh	UCH37 inh	Arr AP2 block	PolyA inhibitor	AHR activator	A3G deaminase	AHR act confirm	PXR counter
COCCn1c(N)c(N(Cc2ccccc2)C(=O)c2ccc3ccccc3c2)c(=O)[nH]c1=O	21.3	3.0	27.3	20.8	0.0	-0.8	nt	nt
Cc1cc(C)c(C#N)c(SCC(=O)c2ccccc2)n1	0.6	1.8	1.8	4.9	147.6*	4.6	153.0*	28.6*
COc1ccc(C(=O)c2c(C(F)(F)F)oc3c2C(=O)c2ccccc2C3=O)cc1OC	1.1	15.8	27.1	-46.7	-16.4	0.5	nt	nt
COc1ccc2c(c1)CCCC2=NNc1nc(C(=O)NN)cs1	nt	-14.9	nt	nt	nt	nt	nt	nt
O=c1c(/C=N/O)coc2ccc3ccccc3c12	0.8	nt	1.7	-14.7	83.7*	8.0	18.3	6.2
Cc1ccc(-c2cc(C(=O)NN=Cc3ccco3)[nH]n2)cc1	nt	1.1	nt	nt	nt	nt	nt	nt
Cc1cccc2cc3c(N)c(C(=O)N4CCOCC4)sc3nc12	-1.0	3.4	2.1	-4.5	81.1*	11.8	78.1*	nt
O=C(O)c1ccc(Cl)cc1NC(=O)C1CCCO1 (stereo not drawn)	-1.3	-0.3	2.0	13.2	0.8	-4.5	nt	nt
Nc1nc(Nc2cccc(F)c2)nc2ccccc12	-5.5	-36.6	5.8	12.9	82.6*	-7.2	75.4*	35.3*
O=C(NNC(=O)c1sccc1-n1cccc1)c1ccccc1	1.6	0.9	19.8	-22.3	137.1*	1.1	128.5*	47.9*
O=C(Nc1ccc(Cl)cn1)c1cc2ccccc2o1	-3.1	-1.2	26.6	-14.4	110.3*	1.5	71.8*	7.5
COc1cc(NC(=O)c2cc(C)on2)cc(C(=O)Nc2cccc(C(F)(F)F)c2)c1	1.9	nt	5.0	-7.0	130.2*	-1.1	105.6*	21.0*
COC(=O)C1=C(C)N(Cc2ccccc2)C(=NCc2cccc(Cl)c2)N[C@H]1c1ccccc1	36.9	nt	12.7	nt	-1.9	7.0	nt	nt
C(=N\Nc1ncnc2sc3c(c12)CCC3)/c1ccncc1	-4.2	nt	-5.5	-4.0	81.4*	-2.0	124.4*	28.6*
O=C(CCCl)Nc1nc2c(s1)CCc1ccccc1-2	7.4	nt	5.0	-10.3	99.4*	4.9	111.9*	30.7*
COc1cccc(OC)c1C(=O)Nc1nc2ccc([N+](=O)[O-])cc2s1	1.0	21.2*	9.9	-26.1	80.9*	-1.8	74.5*	8.7
O=C1CCCc2nc3c(cc21)C(O)Oc1c-3ccc2ccccc12 (stereo not drawn)	-7.5	nt	41.9	1.7	147.8*	-0.6	13.0	44.8*
O=C(NNC(=O)c1cccc2ccccc12)c1ccc(F)cc1	nt	3.0	-1.6	nt	nt	nt	nt	nt
O=C(N/N=C/c1c[nH]c2ccccc12)C1COc2ccccc2O1 (stereo not drawn)	-1.1	nt	-8.5	-12.6	92.3*	-2.8	72.0*	nt
COc1ccc(NC(=O)c2cccc3c(Br)cccc23)cc1	-3.9	1.8	11.8	5.0	93.1*	-9.9	120.9*	nt
CCOc1cccc2sc(NC(=O)c3ccc(Br)s3)nc12	-1.8	-40.5	-6.9	0.5	97.4*	-9.6	20.3	13.1*
Cc1nc(NC(=O)c2ccccc2)sc1-c1csc(Nc2ccc(F)cc2)n1	-1.5	nt	nt	6.6	23.3	-2.7	nt	nt
CC(OC(=O)c1cc(O)c2ccccc2c1O)C(=O)Nc1ccc(C(N)=O)cc1 (stereo not drawn)	-0.5	-13.4	9.1	1.4	102.8*	-2.9	78.4*	19.0*
Cc1ccc(S(=O)(=O)N2CCC(C(=O)NC3CCCC3)CC2)cc1Cl	0.0	-3.2	0.1	-15.7	-1.4	-5.7	nt	nt
CC1CCN(C(=O)c2cc3ccccc3o2)CC1	-0.4	3.8	10.0	-13.9	-6.6	2.7	nt	nt
Clc1ccc(COc2ccccc2-c2ccnc3ncnn23)cc1	-1.4	-32.9	17.5	-8.3	87.3*	-5.1	52.1*	65.2*
